Source: PubChem BioAssay
KCNK9 inh – inhibitors of human KCNK9 two-pore domain potassium channel; HEK293 KCNK9, FluxOR thallium flux fluorescence; hits give low values; 310,000 tested, 1.2% active; AID 488922; Q9NPC2; B-score at 10 µM;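 active means ratio B-score over 3 SD below the library mean, with starting fluorescence within 5 SD of its mean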;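 further: negative B-score means less thallium flux so channel inhibition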
hERG rescue – hERG (human) protection from proarrhythmic block; CHO-hERG, FluxOR thallium flux, dofetilide IC70 present; 310,000 tested, 0.51% active; activation (rescue from dofetilide block), less the hit threshold, % at 10 µM; AID 1511; Q12809;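 active means activation above the mean of controls blocked by dofetilide plus 5 SD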;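 further: thallium influx through hERG after potassium depolarization seen as dye fluorescence rise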
KCNQ1 pot – potentiators or activators of human KCNQ1 potassium channel; P51787; CHO-K1 KCNQ1, thallium flux FluxOR fluorescence; hits give high values; B-score at 10 µM; 310,000 tested, 0.35% active;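 active means fluorescence ratio B-score, a plate-corrected score, at least three library SD, with initial intensity B-score within 5 SD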
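Schedule – 37 °C overnight plating, 90-min dark dye load, 20-min compound pretreatment · System – stable KCNQ1 CHO-K1 line · Probe or stimulus – thallium- and potassium-containing depolarizing buffer · Measured by – kinetic FluxOR fluorescence, 10 s baseline plus 110 s post-stimulus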
KCNQ1 inh – inhibitors of human KCNQ1 potassium channel. B-score at 10 µM. P51787. 310,000 tested, 1.3% active. CHO-K1 KCNQ1, FluxOR thallium flux fluorescence; hits give high values;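 active means compounds whose thallium flux B-score, printed positive for inhibition, exceeds three library SD while starting fluorescence stays within three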;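 further: channel opened by potassium depolarization with thallium stimulus after 20 min compound exposure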
Kir21 block – inhibitors of mouse Kir2.1 inward-rectifier potassium channel. B-score at 10 µM. 310,000 tested, 0.85% active. P35561. AID 1672. HEK293-Kir2.1, FluxOR thallium flux fluorescence; hits give low values;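 active means fluorescence ratio B-score at or below minus 3 SD of library scores, with starting-brightness B-score within 2 SD, cut at about -4.2 in these data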;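 further: channel flux triggered by added potassium and thallium sulfate stimulus; B-score of peak minus minimum fluorescence over baseline after thallium stimulus; more negative B-score means stronger Kir2.1 block with less thallium influx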
Target sequence (P35561 whole entry, looked up): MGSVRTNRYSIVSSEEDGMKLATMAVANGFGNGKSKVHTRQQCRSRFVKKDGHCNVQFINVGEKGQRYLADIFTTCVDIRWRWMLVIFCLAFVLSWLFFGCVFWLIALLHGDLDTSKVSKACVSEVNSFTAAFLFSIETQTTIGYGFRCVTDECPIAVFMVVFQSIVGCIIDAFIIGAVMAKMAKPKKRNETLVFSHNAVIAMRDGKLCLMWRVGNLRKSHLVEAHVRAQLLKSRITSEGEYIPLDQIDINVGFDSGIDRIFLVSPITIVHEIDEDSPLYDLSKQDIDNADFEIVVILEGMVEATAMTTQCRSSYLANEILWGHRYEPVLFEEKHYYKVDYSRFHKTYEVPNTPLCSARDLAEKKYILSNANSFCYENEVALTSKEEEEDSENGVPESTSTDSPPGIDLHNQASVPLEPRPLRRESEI
KCNK3 block – human KCNK3 channel inhibition, primary screen; AID 602410; B-score at 10 µM; O14649; 340,000 tested, 0.84% active; CHO-KCNK3 thallium flux, FluxOR fluorescence; hits give low values;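 active means B-score under library mean minus 4 SD, starting fluorescence ratio at most library mean plus 5 SD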;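 further: more negative B-score means stronger inhibition of thallium flux through KCNK3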
KCNK9 block conf – confirmation of human KCNK9 potassium channel inhibitors; 4,900 tested, 43% active; shares compounds with KCNK9 inh; HEK293 KCNK9 cells, FluxOR thallium flux fluorescence; inhibition, % at 10 µM;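 active means thallium signal inhibited by more than 5 SD of the compound-free buffer control wells, on both duplicate plates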;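 further: 0% = assay buffer control wells without compound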
Kir2-1 spec – selectivity of KCNK9 modulators against mouse Kir2.1 | shares compounds with KCNK9 inh | Kir2.1 cells, FluxOR thallium flux fluorescence | inhibition, % at 10 µM | 4,900 tested, 4% active;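 active means thallium signal drop more than 5 SD beyond the mean of the no-compound control wells, seen in both duplicate plates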;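 further: signal is fluorescence rise after thallium addition divided by baseline fluorescence; plate controls were assay buffer only for no effect and full block by chlorpromazine control for full effect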
HEK293 Tl ctr – second check of KCNK9 modulator effects in non-induced HEK293 cells. 4,900 tested, 40% active. FluxOR thallium flux. shares compounds with KCNK9 inh. inhibition, % at 10 µM;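 active means thallium signal drop beyond 5 SD of the untreated control mean, on both duplicate plates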;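 further: plate controls were buffer only IC0 wells for no effect and SID17386958 at its maximal inhibitory level for full effect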
* hit, by the source's call. This is a sample that favours compounds with a hit; in the whole collection about 3.7% have one here.

`CCCC(C)C(=O)Nc1ccccc1C(=O)OCC` (centres undefined) gave KCNK9 inh inactive, hERG rescue -2, KCNQ1 pot inactive, KCNQ1 inh inactive, Kir21 block 0.01 and KCNK3 block inactive.
Screening CC(C)c1ccc(C2OCC(C)([N+](=O)[O-])CO2)cc1 (centres undefined) returned KCNK3 block inactive.
`COc1ccccc1Cc1noc(COc2cccc(C)c2C)n1` gave KCNK9 inh inactive, hERG rescue -14, KCNQ1 pot inactive, KCNQ1 inh inactive, Kir21 block 0.35, KCNK3 block inactive, KCNK9 block conf inactive, Kir2-1 spec inactive and HEK293 Tl ctr inactive.
For NS(=O)(=O)c1ccc(NCc2cc(Cl)ccc2OCc2ccc(F)cc2)cc1 the results were KCNK9 inh -13*, hERG rescue -7, KCNQ1 pot inactive, KCNQ1 inh inactive, Kir21 block -2.3, KCNK3 block inactive, KCNK9 block conf 50%*, Kir2-1 spec inactive and HEK293 Tl ctr 42%*.
Screening COCCN(C(=O)c1ccc2c(c1)C(=O)N(c1ccccc1Cl)C2=O)c1c(N)n(CC(C)C)c(=O)[nH]c1=O returned KCNK3 block inactive.
CCOC(=O)c1c(-c2ccc(-c3ccccc3)cc2)csc1NC(=O)C1C2CCC(O2)C1C(=O)O (centres undefined) was read as KCNK9 inh inactive, hERG rescue -9, KCNQ1 pot inactive, KCNQ1 inh inactive, Kir21 block 0.68, KCNK3 block inactive, KCNK9 block conf inactive, Kir2-1 spec inactive and HEK293 Tl ctr inactive.
Screening COc1ccc(NS(=O)(=O)c2ccc3nc(COc4cccc5ccccc45)[nH]c3c2)cc1 returned KCNK9 inh inactive, hERG rescue -17, KCNQ1 pot inactive, KCNQ1 inh inactive, Kir21 block 0.17, KCNK3 block inactive, KCNK9 block conf inactive, Kir2-1 spec inactive and HEK293 Tl ctr inactive.
For COc1ccccc1/C=C/C1(C(=O)NC2CCCC2)CC(=O)N1c1ccc(C)cc1 (centres undefined) the results were KCNK9 inh -9.8*, hERG rescue -21, KCNQ1 pot inactive, KCNQ1 inh inactive, Kir21 block 0.1, KCNK3 block inactive, KCNK9 block conf inactive, Kir2-1 spec inactive and HEK293 Tl ctr 40%*.
Screening Cn1cc(/C=C2\SC(=S)N(NC(=O)c3cccc(Cl)c3)C2=O)c2ccccc21 returned KCNK3 block inactive.
For O=C(CCCN1C(=O)/C(=C/c2ccc(F)cc2)SC1=S)NC1CCS(=O)(=O)C1 (centres undefined) the results were KCNK9 inh inactive, hERG rescue -11, KCNQ1 pot inactive, KCNQ1 inh inactive, Kir21 block -0.38 and KCNK3 block inactive.
Cc1ccc(SCc2ccc(C(=O)N3CCCC3)cc2)cc1 was read as KCNK9 inh inactive, hERG rescue 5.7*, KCNQ1 pot inactive, KCNQ1 inh inactive, Kir21 block -1.7, KCNK3 block inactive, KCNK9 block conf inactive, Kir2-1 spec inactive and HEK293 Tl ctr inactive.
Screening C(=N\N(Cc1ccccc1)c1ccccc1)/c1ccco1 returned KCNK9 inh -8.1*, hERG rescue -14, KCNQ1 pot inactive, KCNQ1 inh inactive, Kir21 block -0.27, KCNK3 block inactive, KCNK9 block conf inactive, Kir2-1 spec inactive and HEK293 Tl ctr 42%*.
`N#CC1=C(N)OC2=C(CCc3ccccc32)C1c1ccccc1` (centres undefined) gave KCNK9 inh -8.7*, hERG rescue -3, KCNQ1 pot inactive, KCNQ1 inh inactive, Kir21 block -1.4, KCNK3 block inactive, KCNK9 block conf 36%*, Kir2-1 spec inactive and HEK293 Tl ctr 40%*.
`CN(CC(=O)NC(=O)NCc1ccccc1)Cc1cccc(Cl)c1Cl` gave KCNK9 inh inactive, hERG rescue 0, KCNQ1 pot inactive, KCNQ1 inh inactive, Kir21 block -2, KCNK3 block inactive, KCNK9 block conf inactive, Kir2-1 spec inactive and HEK293 Tl ctr 22%*.
